Values after ≈ are worked out from the molar mass of the structure shown.
How the values were obtained:
[1] = test system: Escherichia coli; experiment: Antibacterial activity against 5 x 10^5 CFU/ml Escherichia coli ATCC […] by Etest method in presence of […] NAB739; format: functional
[2] = test system: Escherichia coli; experiment: Antibacterial activity against Escherichia coli ATCC 25992 in presence of NAB7061; format: functional
[3] = test system: Escherichia coli; experiment: Antibacterial activity against Escherichia coli ATCC […] by Etest method in presence of NAB7061; format: functional
[4] = test system: Pseudomonas aeruginosa; experiment: Antibacterial activity against Pseudomonas aeruginosa ATCC 27853by Etest method in presence of […] NAB739; format: functional
[5] = test system: Pseudomonas aeruginosa; experiment: Antibacterial activity against Pseudomonas aeruginosa ATCC 27853by Etest method; format: functional
Procedure, shortened: (§1)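 MICs of the antibiotic taken from E-strips on Mueller-Hinton agar, run both with and without peptide. […] Inoculum was prepared per the strip manufacturer, matching CLSI M2-A9.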

[6] = test system: Acinetobacter baumannii; experiment: Antibacterial activity against Acinetobacter baumannii F264 by Etest method in presence of 1 ug/ml NAB739; format: functional
[7] = test system: Acinetobacter baumannii; experiment: Antibacterial activity against Acinetobacter baumannii F264 by Etest method in presence of 0.5 ug/ml NAB739; format: functional
[8] = test system: Acinetobacter baumannii; experiment: Antibacterial activity against Acinetobacter baumannii F264 by Etest method in presence of […] NAB739; format: functional
[9] = test system: Acinetobacter baumannii; experiment: Antibacterial activity against Acinetobacter baumannii ATCC 19606 by Etest method in presence of 1 ug/ml NAB739; format: functional
[10] = test system: Acinetobacter baumannii; experiment: Antibacterial activity against Acinetobacter baumannii ATCC 19606 by Etest method; format: functional
[11] = test system: Escherichia coli; experiment: Antibacterial activity against 5 x 10^5 CFU/ml Escherichia coli ATCC 25992 in presence of 8 ug/ml NAB7061 by Checkerboard method; format: functional
[12] = test system: Escherichia coli; experiment: Antibacterial activity against 5 x 10^5 CFU/ml Escherichia coli ATCC […] by Etest method by Etest in presence of 4 ug/ml NAB7061; format: functional
Procedure, shortened: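 Antibiotic MICs were read from E-strips on Mueller-Hinton agar containing the peptide at 1 to 16 μg/ml in twofold steps, or at a single 4 μg/ml, and on agar without peptide. The inoculum was prepared per the strip maker's instructions and matched CLSI M2-A9. Values come from two independent determinations.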

[13] = test system: Escherichia coli; experiment: Antibacterial activity against 5 x 10^5 CFU/ml Escherichia coli ATCC […] by Etest method by Etest in presence of 1 ug/ml NAB7061; format: functional
[14] = test system: Pseudomonas aeruginosa; experiment: Antibacterial activity against Pseudomonas aeruginosa ATCC 27853by Etest method in presence of 0.5 ug/ml NAB739; format: functional; procedure, shortened: as §1
[15] = test system: Pseudomonas aeruginosa; experiment: Antibacterial activity against Pseudomonas aeruginosa ATCC 27853by Etest method in presence of 1 ug/ml NAB739; format: functional; procedure, shortened: as §1
[16] = test system: Pseudomonas aeruginosa; experiment: Antibacterial activity against Pseudomonas aeruginosa ATCC 27853by Etest method in presence of 2 ug/ml NAB739; format: functional
[17] = test system: Escherichia coli; experiment: Antibacterial activity against Escherichia coli ATCC […] by Etest method in presence of 2 ug/ml NAB7062; format: functional
[18] = test system: Escherichia coli; experiment: Antibacterial activity against Escherichia coli ATCC […] by Etest method in presence of 4 ug/ml NAB7064; format: functional
[19] = test system: Escherichia coli; experiment: Antibacterial activity against Escherichia coli IH3080 by Etest method; format: functional
Procedure, shortened: (§2)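 E-strip MIC on Mueller-Hinton agar without added peptide; inoculum per manufacturer, matching CLSI M2-A9.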

[20] = test system: Escherichia coli; experiment: Antibacterial activity against Escherichia coli IH3080 by Etest method in presence of 1 ug/ml NAB7061; format: functional
[21] = test system: Escherichia coli; experiment: Antibacterial activity against Escherichia coli IH3080 by Etest method in presence of 2 ug/ml NAB7062; format: functional
[22] = test system: Escherichia coli; experiment: Antibacterial activity against Escherichia coli IH3080 by Etest method in presence of NAB7061; format: functional
[23] = test system: Klebsiella pneumoniae; experiment: Antibacterial activity against Klebsiella pneumoniae ATCC 13883 by Etest method; format: functional; procedure, shortened: as §1
[24] = test system: Klebsiella pneumoniae; experiment: Antibacterial activity against Klebsiella pneumoniae ATCC 13883 by Etest method in presence of 1 ug/ml NAB7061; format: functional; procedure, shortened: as §1
[25] = test system: Klebsiella pneumoniae; experiment: Antibacterial activity against Klebsiella pneumoniae ATCC 13883 by Etest method in presence of 2 ug/ml NAB7061; format: functional; procedure, shortened: as §1
[26] = test system: Enterobacter cloacae; experiment: Antibacterial activity against Enterobacter cloacae ATCC 23355 by Etest method; format: functional; procedure, shortened: as §2
[27] = test system: Enterobacter cloacae; experiment: Antibacterial activity against Enterobacter cloacae ATCC 23355 […] by Etest method in presence of 1 ug/ml NAB7061; format: functional
[28] = test system: Enterobacter cloacae; experiment: Antibacterial activity against Enterobacter cloacae ATCC 23355 […] by Etest method in presence of 4 ug/ml NAB7064; format: functional
[29] = test system: Enterobacter cloacae; experiment: Antibacterial activity against Enterobacter cloacae ATCC 23355 […] by Etest method in presence of NAB7061; format: functional
[30] = test system: Escherichia coli; experiment: Antibacterial activity against Escherichia coli by Etest method in presence of 4 ug/ml NAB7061; format: functional
[31] = test system: Escherichia coli; experiment: Antibacterial activity against Escherichia coli NCTC13353 by Etest method in presence of 4 ug/ml NAB7062; format: functional
[32] = test system: Klebsiella pneumoniae; experiment: Antibacterial activity against Klebsiella pneumoniae CCUG45421 by Etest method in presence of 4 ug/ml NAB7063; format: functional
[33] = test system: Klebsiella pneumoniae; experiment: Antibacterial activity against Klebsiella pneumoniae by Etest method in presence of 4 ug/ml NAB7064; format: functional
[34] = test system: Klebsiella oxytoca; experiment: Antibacterial activity against Klebsiella oxytoca CCUG51683 by Etest method in presence of 4 ug/ml NAB7066; format: functional
[35] = test system: Enterobacter cloacae; experiment: Antibacterial activity against Enterobacter cloacae CCUG52947 by Etest method in presence of 4 ug/ml NAB7067; format: functional
[36] = test system: Citrobacter freundii; experiment: Antibacterial activity against Citrobacter freundii ATCC 8090 by Etest method in presence of 4 ug/ml NAB7069; format: functional
[37] = test system: Acinetobacter baumannii; experiment: Antibacterial activity against Acinetobacter baumannii by Etest method in presence of 4 ug/ml NAB7071; format: functional
[38] = test system: Serratia marcescens; experiment: Antibacterial activity against Serratia marcescens ATCC 8100 by Etest method in presence of 4 ug/ml NAB7072; format: functional
[39] = test system: Proteus mirabilis; experiment: Antibacterial activity against Proteus mirabilis ATCC 29906 by Etest method in presence of 4 ug/ml NAB7073; format: functional
[40] = test system: Proteus vulgaris; experiment: Antibacterial activity against Proteus vulgaris ATCC 13315 by Etest method in presence of 4 ug/ml NAB7074; format: functional
[41] = test system: Pseudomonas aeruginosa; experiment: Antibacterial activity against Pseudomonas aeruginosa ATCC 27853 by Etest method in presence of 4 ug/ml NAB7075; format: functional
[42] = test system: Escherichia coli; experiment: microbe, parasite or virus in culture; conditions: ATCC 25992
[43] = test system: Escherichia coli; experiment: microbe, parasite or virus in culture; conditions: ATCC 25992; remark: listed apart in the source
[44] = test system: Escherichia coli; experiment: microbe, parasite or virus in culture; conditions: ATCC 25992; remark: listed apart in the source
[45] = test system: Escherichia coli; experiment: microbe, parasite or virus in culture; conditions: ATCC 25992; remark: listed apart in the source

**Q.** For CO[C@H]1/C=C/O[C@@]2(C)Oc3c(C)c(O)c4c(O)c(c(/C=N/N5CCN(C)CC5)c(O)c4c3C2=O)NC(=O)/C(C)=C\C=C\[C@H](C)[C@H](O)[C@@H](C)[C@@H](O)[C@@H](C)[C@H](OC(C)=O)[C@@H]1C [RIFAMPIN], which MIC [1] is on record?
**A.** The MIC was 12 µg/mL.

**Q.** What about the “fractional inhibitory concentration index (FICI)” value [2] of the same compound?
**A.** Its value is “<=0.128”.

**Q.** What about the “fractional inhibitory concentration index (FICI)” value [3] of the same compound?
**A.** Its value is 0.071.

**Q.** What about the MIC [4] of the same compound?
**A.** The MIC was 32 µg/mL.

**Q.** And the MIC [5]?
**A.** The MIC was 32 µg/mL (≈ 38.9 µM).

**Q.** What about the MIC [6] of the same compound?
**A.** The MIC was 0.016 µg/mL.

**Q.** What about the MIC [7] of the same compound?
**A.** The MIC was 0.094 µg/mL.

**Q.** And the MIC [8]?
**A.** The MIC was 0.38 µg/mL.

**Q.** What about the MIC [9] of the same compound?
**A.** Its MIC is 0.006 µg/mL.

**Q.** What about the MIC [10] of the same compound?
**A.** The MIC was 4 µg/mL (≈ 4.86 µM).

**Q.** What about the MIC [11] of the same compound?
**A.** The MIC was 0.031 µg/mL.

**Q.** What about the MIC [12] of the same compound?
**A.** The MIC was 0.016 µg/mL.

**Q.** What about the MIC [13] of the same compound?
**A.** The MIC was 0.19 µg/mL.

**Q.** And the MIC [14]?
**A.** The MIC was 32 µg/mL.

**Q.** And the MIC [15]?
**A.** The MIC was 16 µg/mL.

**Q.** What about the MIC [16] of the same compound?
**A.** The MIC was 4 µg/mL.

**Q.** And the MIC [17]?
**A.** Its MIC is 0.064 µg/mL.

**Q.** And the MIC [18]?
**A.** Its MIC is 0.016 µg/mL.

**Q.** And the MIC [19]?
**A.** The MIC was 8 µg/mL (≈ 9.72 µM).

**Q.** And the MIC [20]?
**A.** The MIC was 0.25 µg/mL.

**Q.** What about the MIC [21] of the same compound?
**A.** Its MIC is 0.19 µg/mL.

**Q.** What about the MIC [22] of the same compound?
**A.** Its MIC is at most 0.055 µg/mL.

**Q.** And the MIC [23]?
**A.** Its MIC is over 16 µg/mL.

**Q.** And the MIC [24]?
**A.** Its MIC is 1.5 µg/mL.

**Q.** What about the MIC [25] of the same compound?
**A.** The MIC was 0.25 µg/mL.

**Q.** And the MIC [26]?
**A.** The MIC was 12 µg/mL (≈ 14.6 µM).

**Q.** And the MIC [27]?
**A.** Its MIC is 8 µg/mL.

**Q.** And the MIC [28]?
**A.** Its MIC is 0.008 µg/mL.

**Q.** What about the MIC [29] of the same compound?
**A.** Its MIC is 0.26 µg/mL.

**Q.** What about the MIC [30] of the same compound?
**A.** The MIC was 0.016 µg/mL.

**Q.** And the MIC [31]?
**A.** The MIC was 0.064 µg/mL.

**Q.** What about the MIC [32] of the same compound?
**A.** The MIC was 2 µg/mL.

**Q.** What about the MIC [33] of the same compound?
**A.** Its MIC is 0.19 µg/mL.

**Q.** And the MIC [34]?
**A.** Its MIC is 0.012 µg/mL.

**Q.** And the MIC [35]?
**A.** Its MIC is 0.032 µg/mL.

**Q.** What about the MIC [36] of the same compound?
**A.** The MIC was 0.023 µg/mL.

**Q.** What about the MIC [37] of the same compound?
**A.** Its MIC is 0.032 µg/mL.

**Q.** And the MIC [38]?
**A.** The MIC was 16 µg/mL.

**Q.** What about the MIC [39] of the same compound?
**A.** The MIC was 1 µg/mL.

**Q.** And the MIC [40]?
**A.** The MIC was 1 µg/mL.

**Q.** What about the MIC [41] of the same compound?
**A.** Its MIC is 12 µg/mL.

**Q.** What about the MIC [42] of the same compound?
**A.** Its MIC is 8 µg/mL (≈ 9.72 µM).

**Q.** What about the MIC [43] of the same compound?
**A.** The MIC was 8 µg/mL (≈ 9.72 µM).

**Q.** What about the MIC [44] of the same compound?
**A.** Its MIC is 8 µg/mL (≈ 9.72 µM).

**Q.** What about the MIC [45] of the same compound?
**A.** Its MIC is 8 µg/mL (≈ 9.72 µM).
